Consider eleven compounds from article PMC6800637 (Cell chemical biology, 2019).

The subject of data set [1] is NRF2. Description: ARE-luciferase NRF2 activation assay. Type of data set: cell-based. Particulars: for Max. induction (fold): ARE-luciferase relative to vehicle control, MDA-MB-231.
Another data set concerns KEAP1. Put plainly: NRF2 immunoblot in KEAP1-WT and KEAP1-/- cells. Conditions: for level of NRF2 in KEAP1-/- cells: KEAP1-/- MDA-MB-231, four hours; for level of NRF2 in WT cells: KEAP1-WT MDA-MB-231, four hours. Format: cell-based.
Data set [2] has as its system NRF2. Description: Immunoblot of NRF2 and downstream genes. Conditions: for protein level of NRF2 and downstream target genes AKR1C1, NQO-1, HO-1, GCLM: MDA-MB-231, indicated doses, 16 hours. Type of data set: cell-based. The method in brief: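 MDA-MB-231 cells were seeded at 6×10^5 per 35 mm dish and treated 24 h later with test compound. Treatment was either a dose series for 16 h, or 2.33 or 71.5 µM (per compound) for a time course up to 48 h. Lysates were made in Laemmli buffer, boiled 5 min and run on SDS-PAGE, then immunoblotted for NRF2, AKR1C1, NQO1, HO-1 and GCLM. Done in triplicate.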
On the technique in general: In western blotting, separated proteins are transferred to a membrane and probed.

For data set [3], the system named is NRF2. Put plainly: Real-time qRT-PCR of NRF2 and downstream genes. Format: cell-based. Conditions: MDA-MB-231, 16 hours. The method in brief:
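MDA-MB-231 cells (6×10^5 per 35 mm dish) were treated 24 h after seeding with test compound for 16 h. Total RNA was TRIzol-extracted, and 1 µg was reverse-transcribed with M-MLV RT. SYBR Green qPCR: 95 °C 4 min, then 45 cycles of 95 °C 10 s and 60 °C 30 s. Values are normalised to GAPDH with untreated set to 1. Three runs in duplicate, mean ± SD, Student t-test.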
In general terms: Quantitative PCR measures a nucleic acid by following its amplification.

Data set [4] concerns NRF2. Put plainly: NRF2 ubiquitination assay. Format: cell-based. Conditions: MDA-MB-231 transfected with NRF2 and HA-Ubiquitin, 3 2.33 µM, 5 71.5 µM, 4 hours.
In another data set the test system is KEAP1-C151S. Description: Dual luciferase reporter assay and immunoblot, KEAP1-C151S re-expressed. Format: cell-based. Conditions: for KEAP1-Cys151 dependence of NRF2 activation: KEAP1-WT versus KEAP1-C151S, dual luciferase and immunoblot; for firefly luciferase induction in the presence of KEAP1-C151S: KEAP1-/- MDA-MB-231 + KEAP1-C151S, 5 at EC50, As 1 µM, 16 hours. In general terms: In a reporter assay the amount or activity of a reporter protein is the signal.

Data set [5] has as its system NRF2. Put plainly: NRF2 protein half-life. Format: cell-based.
In a further data set the test system is KEAP1-WT. Put plainly: Dual luciferase reporter assay and immunoblot, KEAP1-WT re-expressed. Type of data set: cell-based. Conditions: KEAP1-/- MDA-MB-231 + KEAP1-WT, at EC50, 16 hours. An outline of the steps:
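KEAP1−/− MDA-MB-231 cells (CRISPR-Cas9) were co-transfected with a KEAP1-WT expression vector plus NQO1-ARE firefly and TK-Renilla luciferase reporters. After 24 h, cells were treated with test compound for 16 h; controls were SFN (2 µM) and NaAsO2 (1 µM). Firefly activity is reported relative to Renilla (dual-luciferase), with an NRF2/KEAP1 immunoblot normalised to GAPDH. Mean ± SD of three independent experiments.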

Setting [6] is: induction of ARE-luciferase, MDA-MB-231, 16 hours.
Setting [7] is: MDA-MB-231 ARE-luciferase cell line, 48 h, MTT.
Setting [8] is: MDA-MB-231, 71.5 µM, cycloheximide.

Like-named read-outs stand apart in the source and are kept apart here.

A word on the EC50: it is the midpoint of the concentration-response curve. Read a high EC50 as a less potent agent. For “1-O-Acetyl-15α-hydroxy-15-deoxy-methylgeopyxin A [Compound 14]”, the “Max. induction (fold)” value with NRF2 [1] came to 4.2 fold. In addition, on NRF2 [1] (setting [6]), the midpoint of the response, the EC50, lay at 54.5 ± 5.1 µM. In addition, the “LD50 [48 h]” value in the data set on MDA-MB-231 cells was found to be 123.63 ± 3.89 µM.
For “15α-Hydroxy-15-deoxy-methylgeopyxin A [Compound 13]”, the “Max. induction (fold)” value with NRF2 [1] is listed as 1.9 fold. At NRF2 [1] (setting [6]), this compound gave an EC50 of 73.1 ± 0.87 µM. Moreover, the “LD50 [48 h]” value with MDA-MB-231 cells was more than 128 µM.
As for 16,17-dihydrogeopyxin A [Compound 16], in the data set on NRF2 [1], the “Max. induction (fold)” value was found to be 1.6 fold. This compound came in with an EC50 on NRF2 [1] (setting [6]) of 70.4 ± 5.12 µM. Besides, the “LD50 [48 h]” value in the data set with MDA-MB-231 cells is more than 128 µM.
For “16,17-epoxymethylgeopyxin A [Compound 15]” the same measures were 3.5 fold, 26.8 ± 4.08 µM and 115.11 ± 3.57 µM.
As to `C=C1C(=O)[C@]23C[C@H]1CC[C@H]2[C@]1(C)[C@@H](O)CC[C@@](C)(C(=O)O)[C@H]1C[C@@H]3O` [Compound 1, geopyxin A], in the data set with NRF2 [1], the “Max. induction (fold)” value was found to be 2.1 fold. In addition, the EC50 with NRF2 [1] (Homo sapiens, MDA-MB-231, 16 h) was found to be 4.44 ± 0.41 µM. Moreover, the “LD50 [48 h]” value in the data set with MDA-MB-231 cells (setting [7]) is 60.36 ± 1.18 µM.
For the compound `C=C1C(=O)[C@]23C[C@H]1CC[C@H]2[C@]1(C)C(=O)CC[C@@](C)(C(=O)O)[C@H]1C[C@@H]3O` [Compound 3, geopyxin C], in the data set on KEAP1, the “level of NRF2 in KEAP1-/- cells” value was “failed to further activate” and the “level of NRF2 in WT cells” value is “dose-dependent activation”. Besides, the “time of peak NRF2 protein level” value in the data set on NRF2 [2] (MDA-MB-231, 2.33 µM 3) was 4 h. Moreover, the “protein level of NRF2 and downstream target genes AKR1C1, NQO-1, HO-1, GCLM” value in the data set on NRF2 [2] is “dose dependent increases”. Besides, in the data set on NRF2 [3], the “mRNA level of NRF2” value is on record as “remained unchanged” and the “mRNA levels of the downstream genes” value was “increased in a dose dependent manner”. Also, the “ubiquitylation of NRF2” value in the data set on NRF2 [4] was “largely fails to be ubiquitylated”. In addition, the “Max. induction (fold)” value in the data set with NRF2 [1] worked out at 2.1 fold. On NRF2 [1] (setting [6]), this compound yielded an EC50 of 2.33 ± 0.35 µM. In the data set with MDA-MB-231 cells (setting [7]), the “LD50 [48 h]” value is 51.29 ± 1.23 µM. The “KEAP1-Cys151 dependence of NRF2 activation” value in the data set on KEAP1-C151S was “Cys151 dependent”. In the data set on NRF2 [5] (MDA-MB-231, at EC50, cycloheximide, in words), the “half-life of NRF2” value is on record as “increased the half-life”. The “firefly luciferase induction in the presence of KEAP1-WT” value with KEAP1-WT is “induced”.
For the compound `C[C@]12[C@@H]3CC[C@@H]4C[C@]3(C(=O)[C@@H]4CO)[C@@H](O)C[C@@H]1[C@](C)(C(=O)O)CC[C@@H]2O` [Compound 5, geopyxin F], in the data set on KEAP1, the “level of NRF2 in KEAP1-/- cells” value is given as “failed to further activate” and the “level of NRF2 in WT cells” value is listed as “dose-dependent activation”. In addition, the “time course of NRF2 protein level” value in the data set on NRF2 [2] (MDA-MB-231, 71.5 µM 5) is listed as “continues to steadily rise all the way up to 48 hours”. For the same compound, in the data set with NRF2 [2], the “protein level of NRF2 and downstream target genes AKR1C1, NQO-1, HO-1, GCLM” value is reported as “dose dependent increases”. In the data set with NRF2 [3], the “mRNA level of NRF2” value is “remained unchanged” and the “mRNA levels of the downstream genes” value is “increased in a dose dependent manner”. The “ubiquitylation of NRF2” value in the data set with NRF2 [4] was “largely fails to be ubiquitylated”. The “Max. induction (fold)” value in the data set on NRF2 [1] is on record as 3.0 fold. The compound further returned an EC50 on NRF2 [1] (setting [6]) of 71.5 ± 5.8 µM. In the data set with MDA-MB-231 cells, the “LD50 [48 h]” value is reported as more than 128 µM and the cellular toxicity entry is recorded as “no cellular toxicity”. Besides, in the data set with KEAP1-C151S, the “firefly luciferase induction in the presence of KEAP1-C151S” value was “induction” and the “KEAP1-Cys151 dependence of NRF2 activation” value is “independent of KEAP1-Cys151”. The “half-life of NRF2” value in the data set with NRF2 [5] is on record as “increased the half-life”. For the same compound, in the data set with NRF2 [5] (setting [8]), the “increase of half-life of NRF2 relative to compound 3” value is “more than 2 times” and the “increase of half-life of NRF2 relative to untreated cells” value is reported as “more than 3 times”. Besides, the “firefly luciferase induction in the presence of KEAP1-WT” value in the data set with KEAP1-WT is “induced”.
For `C=C1C(=O)[C@]23C[C@H]1CC[C@H]2[C@]1(C)[C@@H](O)CC[C@@](C)(C(=O)OC)[C@H]1C[C@@H]3O` [Compound 6, methylgeopyxin A], the “Max. induction (fold)” value in the data set on NRF2 [1] is listed as 2.2 fold. Further, a half-maximal response with NRF2 [1] (Homo sapiens, MDA-MB-231, 16 h) (EC50) required 2.32 ± 0.17 µM. In addition, the “LD50 [48 h]” value with MDA-MB-231 cells (setting [7]) was 8.69 ± 0.93 µM.
`O=[As][O-].[Na+]` [NaAsO2, Sodium (meta)arsenite, reference compound]: the “firefly luciferase induction in the presence of KEAP1-C151S” value in the data set on KEAP1-C151S is given as “induction”.
Consider `C[S+]([O-])CCCCN=C=S` (centres unmarked) [SFN, sulforaphane, reference compound], for which the “ubiquitylation of NRF2” value in the data set with NRF2 [4] is reported as “largely fails to be ubiquitylated”. Also, in the data set with NRF2 [1], the “Max. induction (fold)” value came out at 1.9 fold. In the data set with NRF2 [1] (Homo sapiens, MDA-MB-231, 16 h), this compound gave an EC50 of 0.97 ± 0.18 µM. In the data set with MDA-MB-231 cells (human, 48 h), the “LD50 [48 h]” value was 46.2 µM.
In the case of `CC(C)(C)c1cc(O)ccc1O` [tBHQ, tert-butylhydroquinone, reference compound], the “Max. induction (fold)” value in the data set on NRF2 [1] turned out to be 2.2 fold. In addition, a half-maximal effect with NRF2 [1] (Homo sapiens, MDA-MB-231, 16 h) (EC50) was put at 2.43 ± 0.34 µM. In addition, the “LD50 [48 h]” value in the data set on MDA-MB-231 cells (setting [7]) turned out to be 85.1 µM.
